Reference: PMC10245921 (bioRxiv, 2023)
Where a chain is given by its changes, count along the chain named. Names and notes keep the numbering of the source. Values joined by “and” are separate entries in the source; they are usually repeats but may differ in a detail not shown here. Equal values may be shown once. Where no end group is shown, it is not given here. The star is where a group is joined. FITC = O=C1OC2(c3ccc(O)cc3Oc3cc(O)ccc32)c2ccc(NC(=S)*)cc21

B1: FITC-conjugated CD44 peptide (SRRRCGQKKKLVINSGNGAVEDYK-FITC) (peptide)
peptide: SRRRCGQKKKLVINSGNGAVEDYK(FITC)
B2: FERM domain of human MSN (1–345) H288A, 6His tag cleaved (domain or fragment)
chain: MPKTISVRVTTMDAELEFAIQPNTTGKQLFDQVVKTIGLREVWFFGLQYQDTKGFSTWLKLNKKVTAQDVRKESPLLFKFRAKFYPEDVSEELIQDITQRLFFLQVKEGILNDDIYCPPETAVLLASYAVQSKYGDFNKEVHKSGYLAGDKLLPQRVLEQHKLNKDQWEERIQVWHEEHRGMLREDAVLEYLKIAQDLEMYGVNYFSIKNKKGSELWLGVDALGLNIYEQNDRLTPKIGFPWSEIRNISFNDKKFVIKPIDKKAPDFVFYAPRLRINKRILALCMGNAELYMRRRKPDTIEVQQMKAQAREEKHQKQMERAMLENEKKKREMAEKEKEKIEREKE
B3: FERM domain of human MSN (1–345) L281R, 6His tag cleaved (domain or fragment)
chain: B2 chain with L281R, A288H

Columns and labels:
[1] = target: GST-tagged MSN and Flag-tagged CD44 (Homo sapiens, UniProt P26038); assay: GST-pull down assay in cell lysates; format: binding; settings: full length proteins in cell lysates
Chain of GST-tagged MSN and Flag-tagged CD44 (P26038 whole entry): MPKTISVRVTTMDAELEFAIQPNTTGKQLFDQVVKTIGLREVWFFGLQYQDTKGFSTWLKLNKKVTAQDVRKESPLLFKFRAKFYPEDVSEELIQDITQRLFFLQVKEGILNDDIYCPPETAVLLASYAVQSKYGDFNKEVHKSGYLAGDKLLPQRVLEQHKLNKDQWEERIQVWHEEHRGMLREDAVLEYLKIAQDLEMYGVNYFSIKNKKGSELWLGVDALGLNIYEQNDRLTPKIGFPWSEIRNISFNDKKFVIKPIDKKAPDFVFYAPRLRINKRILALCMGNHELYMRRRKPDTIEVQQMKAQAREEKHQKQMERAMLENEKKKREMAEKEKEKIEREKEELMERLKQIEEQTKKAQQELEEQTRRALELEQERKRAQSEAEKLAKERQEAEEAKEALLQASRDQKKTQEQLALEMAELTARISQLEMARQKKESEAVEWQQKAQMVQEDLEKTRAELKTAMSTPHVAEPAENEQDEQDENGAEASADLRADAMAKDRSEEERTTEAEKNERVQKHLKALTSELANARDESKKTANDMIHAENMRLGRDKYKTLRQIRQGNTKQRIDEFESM
How it was run: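 HEK293 cells co-express full-length GST-MSN and Venus-Flag-CD44; Venus marks CD44 expression. Lysates are diluted in 10 mM HEPES pH 7.5, 150 mM NaCl, 0.25% Triton X-100 with protease and phosphatase inhibitors. They are dose-treated with test compound in DMSO, rotating 1 h at 4 °C, then captured on GST resin for 1.5 h at 4 °C and washed three times. SDS-PAGE and immunoblotting detect Flag (CD44) and GST (MSN). Two experiments.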

SYK-FCER1G = SYK-FCER1G (Homo sapiens, UniProt P43405); assay: SYK TR-FRET counter screen; format: binding
MSN–CD44 interaction = MSN–CD44 interaction (Homo sapiens, UniProt P26038); assay: MSN–CD44 TR-FRET assay; format: binding; settings: for increase in potency relative to compound 2: MSN–CD44 TR-FRET; for IC50: IC50, confirmatory TR-FRET dose response, Fig. 4D, primary hits
Chain of MSN–CD44 interaction (P26038 1-345): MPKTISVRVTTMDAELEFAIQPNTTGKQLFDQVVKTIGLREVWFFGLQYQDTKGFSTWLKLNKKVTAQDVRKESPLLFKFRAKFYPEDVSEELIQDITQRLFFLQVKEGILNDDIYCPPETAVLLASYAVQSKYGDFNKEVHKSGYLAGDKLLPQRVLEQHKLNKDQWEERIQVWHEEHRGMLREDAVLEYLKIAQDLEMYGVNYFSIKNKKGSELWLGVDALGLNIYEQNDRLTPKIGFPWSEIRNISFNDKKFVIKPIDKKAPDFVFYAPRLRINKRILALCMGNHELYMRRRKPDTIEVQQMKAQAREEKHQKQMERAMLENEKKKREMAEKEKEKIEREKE

[2] = Solubility by nephelometry; format: physicochemical
MSN = MSN (Homo sapiens, UniProt P26038); assay: Thermal shift assay of MSN with compounds; format: binding; settings: two experiments
Chain of MSN (P26038 1-345): as above
How it was run: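 Precipitate is removed by centrifugation, then the mix is incubated 30 min at RT. Sypro Orange is added at 20x and the sample ramped 25→95 °C at 1 °C/min. Tm comes from a Boltzmann fit; ΔTm versus DMSO is averaged over two experiments.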

MSN FERM domain = MSN FERM domain (Homo sapiens, UniProt P26038); assay: Surface plasmon resonance; format: binding
Chain of MSN FERM domain (P26038 1-345): as above
How it was run: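 MSN FERM domain is amine-coupled to a CM5 chip in acetate pH 4, to 4000 RU. Multi-cycle kinetics use test compound at 0.5–8 μM. KD comes from a 1:1 binding model fit.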

[3] = target: LgBiT-MSN(T588D) and SmBit-CD44 (Homo sapiens, UniProt P26038, T558D); assay: NanoBiT split luciferase assay in live cells; format: cell-based
Chain of LgBiT-MSN(T588D) and SmBit-CD44 (P26038 whole entry T558D): as the sequence (P26038 whole entry) above, with T558D counted along it
How it was run: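 HEK293T cells (DMEM, 10% FBS, penicillin/streptomycin, 37 °C, 5% CO2) are seeded at 6000 cells/well. Next day they are transfected with CD44-SmBiT (C-terminal) and LgBiT-MSN(T558D) (N-terminal) plasmids, 20 ng and 5 ng, using Fugene HD; LgBiT-MSN(T558A) is the negative control. After 18 h, 2-fold dilutions of test compound (6.25–0.098 μM, DMSO) are added for 3 h. Nano-Glo Live Cell Reagent is added for 20 min at 37 °C, then luminescence is read. Two independent experiments.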

[4] = target: FERM domain of human MSN (residues 1–345), wild type, 6His tag cleaved (human, UniProt P26038 1-345); assay: FRET or BRET
[5] = target: 6His-tagged FERM domain of human MSN (residues 1–345), wild type (human, UniProt P26038 1-345); assay: FRET or BRET
[6] = target: B1; assay: FRET or BRET
[7] = IC50, CD44–MSN interaction in live cells (approximate), NanoBiT, live cells

O=C(Nc1ccc(-c2nc3ccccc3[nH]2)cc1)c1cccc(Cl)c1 [Compound 2b, N-(4-(1H-benzo[d]imidazol-2-yl)phenyl)-3-chlorobenzamide]
activity in GST-pulldown assay [1]: able to inhibit
activity in the counter screen (SYK-FCER1G): no activity
increase in potency relative to compound 2 (MSN–CD44 interaction): 2 fold
solubility in aqueous/PBS buffer [2]: improved solubility
av. ΔTm of MSN compared to DMSO alone (MSN; at 50 μM): 1.2 °C

COc1ccccc1C(=O)Nc1ccc(-c2nc3ccccc3[nH]2)cc1 [Compound 2, N-(4-(1H-benzo[d]imidazol-2-yl)phenyl)-2-methoxybenzamide]
activity in GST-pulldown assay [1]: active
Kd (MSN FERM domain): 700 nM
IC50 [3, 7]: ~200 nM
IC50 (MSN–CD44 interaction): 5000 to 20000 nM
solubility in aqueous/PBS buffer [2]: low solubility
av. ΔTm of MSN compared to DMSO alone (MSN; at 20 μM): 1–2 °C

COc1ccc(C(=O)Nc2ccc(-c3nc4ccccc4[nH]3)cc2)c(OC)c1 [Compound 2a, N-(4-(1H-benzo[d]imidazol-2-yl)phenyl)-2,4-dimethoxybenzamide]
activity in GST-pulldown assay [1]: able to inhibit
activity in the counter screen (SYK-FCER1G): no activity
increase in potency relative to compound 2 (MSN–CD44 interaction): 8 fold
solubility in aqueous/PBS buffer [2]: improved solubility
av. ΔTm of MSN compared to DMSO alone (MSN; at 50 μM): 1.3 °C

Nc1ccc(C(=O)Nc2ccc(-c3nc4ccc(NC(=O)c5ccc(N)cc5)cc4s3)cc2)cc1.O=C(O)C(F)(F)F.O=C(O)C(F)(F)F [Compound 1, 4-amino-N-(4-(6-(4-aminobenzamido)benzo[d]thiazol-2-yl)phenyl)benzamide bis(2,2,2-trifluoroacetate)]
activity in GST-pulldown assay [1]: active
Kd (MSN FERM domain): 4200 nM
IC50 [3, 7]: ~600 nM
IC50 ([3]; IC50, NanoBiT bioluminescence assay, HEK293 cells, 2 independent experiments): 570 nM and 690 nM
IC50 (MSN–CD44 interaction): 5000 to 20000 nM
av. ΔTm of MSN compared to DMSO alone (MSN; at 20 μM): 1–2 °C

B1
binding result [4]: binds
binding result [5]: binds

B2
fold higher concentration than wild type needed to inhibit [6]: 10 fold

B3
fold higher concentration than wild type needed to inhibit [6]: 10 fold
